Experimental data collected from several papers.
Target: cGMP-dependent protein kinase 1 (PRKG1, Homo sapiens, UniProt Q13976)
Sequence (Q13976 1-671, as in one of the studies): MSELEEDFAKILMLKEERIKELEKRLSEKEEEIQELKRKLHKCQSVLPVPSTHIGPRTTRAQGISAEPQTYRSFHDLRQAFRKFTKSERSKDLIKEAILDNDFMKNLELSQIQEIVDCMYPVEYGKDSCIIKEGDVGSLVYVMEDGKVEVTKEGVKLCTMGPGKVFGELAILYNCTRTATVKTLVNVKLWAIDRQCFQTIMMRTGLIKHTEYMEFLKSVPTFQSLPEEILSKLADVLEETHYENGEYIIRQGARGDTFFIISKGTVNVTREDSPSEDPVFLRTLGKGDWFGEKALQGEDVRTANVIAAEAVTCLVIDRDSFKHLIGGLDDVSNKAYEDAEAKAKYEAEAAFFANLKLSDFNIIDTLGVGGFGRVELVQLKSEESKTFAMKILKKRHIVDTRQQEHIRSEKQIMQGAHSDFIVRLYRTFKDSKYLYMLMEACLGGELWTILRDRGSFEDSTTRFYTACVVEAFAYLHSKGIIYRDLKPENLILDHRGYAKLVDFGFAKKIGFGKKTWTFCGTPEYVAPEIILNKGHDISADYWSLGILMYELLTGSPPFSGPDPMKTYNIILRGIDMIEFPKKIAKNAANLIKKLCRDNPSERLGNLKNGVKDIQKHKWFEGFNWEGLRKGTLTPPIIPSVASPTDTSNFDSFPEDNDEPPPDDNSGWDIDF

SMILES | read-out | technique | concentration | remaining binding [%]
c1cnn2ncc(-c3ccnc(N4CCC45COC5)n3)c2c1 | binding | – | 1 µM | 89
CNC(=O)[C@@H]1CC[C@@H](n2c(-c3ccc4cnccc4c3)nc3ccc(C(=O)NCc4cccc(C(N)=O)c4)cc32)C1 | binding | competition with immobilised ligand | 1 µM | 98
F[C@@H]1CCN(c2nccc(-c3cnn4ncccc34)n2)C1 | binding | – | 1 µM | 90
FC(F)(F)c1ccc2c(c1)nc(-c1cccnc1)n2C1CC1 | cell-free assay | competition with immobilised ligand | 1 µM | 87
O=C(NCCCN1CCOCC1)c1ccc(Nc2nccc(-c3cc4ccccc4s3)n2)cc1 | binding | competition with immobilised ligand | 1 µM | 99
CN(C)c1nccc(-c2cnc3ncccn23)n1 | binding | – | 1 µM | 81
CCOC(=O)c1cc2cc(-c3cc(C(=O)NCc4ccc(C(=O)O)cc4)nn3C)ccc2[nH]1 | cell-free assay | competition with immobilised ligand | 0.1 µM | 91
O=C(c1ccc(Nc2nccc(-c3cc4ccccc4s3)n2)cc1)N1CCC(N2CCCC2)CC1 | binding | competition with immobilised ligand | 1 µM | 100
Cc1cnn2ncc(-c3ccnc(N(C)C)n3)c2c1 | binding | – | 1 µM | 99
COc1ncc2cc3ccccc3nc2c1C#N | cell-free assay | competition with immobilised ligand | 5 µM | 100
COc1cc(-c2cn(C3CCc4c(F)cccc4N(CC(F)(F)F)C3=O)nn2)ccc1-n1cnc(C)c1 (stereo not drawn) | cell-free assay | competition with immobilised ligand | 1 µM | 100
C[C@@H]1CCN(c2nccc(-c3cnn4ncccc34)n2)C1 | binding | – | 1 µM | 68
CS(=O)(=O)NCC[C@H](NC(=O)c1cncc2c1cnn2-c1ccc(F)cc1)c1ccnc(S(C)(=O)=O)c1 | cell-free assay | competition with immobilised ligand | 1 µM | 96
CCN1CCN(Cc2ccc(C(=O)Nc3ccc(C)c(Oc4ccc5c(c4)CC(=O)N5)c3)cc2C(F)(F)F)CC1 | binding | competition with immobilised ligand | 1 µM | 100
CCCOc1ccc([C@H]2[C@H](C(=O)O)[C@@H](c3ccc4c(c3)OCO4)CN2CC(=O)Nc2c(CC)cccc2CC)cc1 | cell-free assay | competition with immobilised ligand | 1 µM | 88
C[C@@H](c1ccc(-n2cnc3c(N)ncnc32)cc1)N1CCc2nn(C)c(Cc3ccccc3)c2C1=O | binding | competition with immobilised ligand | 0.1 µM | 82
O=C(Nc1c[nH]nc1C(=O)NC1CCNCC1)c1cc(F)cc(F)c1 | binding | competition with immobilised ligand | 1 µM | 100
O=C(c1ccc(Nc2ncc(Cl)c(-c3cc4ccccc4s3)n2)cc1)N1CCC(N2CCCC2)CC1 | binding | competition with immobilised ligand | 1 µM | 100
COc1ccc2c(c1)O[C@@H](c1ccc(OC)c(OC)c1)C[C@H]2NC(=O)C1(c2ccc3c(c2)OC(F)(F)O3)CC1 | cell-free assay | competition with immobilised ligand | 1 µM | 100
N[C@H]1CCN(c2nccc(-c3cnn4ncccc34)n2)C1 | binding | – | 1 µM | 89
C=CC(=O)N1CCC(C(=O)NCC(=O)N2CCN(c3nc(-c4cnc(N)nc4C(F)F)nc(N4CCOCC4)n3)CC2)CC1 | binding | competition with immobilised ligand | 1 µM | 87
